Values after ≈ are worked out from the molar mass of the structure shown. Active and inactive are the calls of the source. No cut-off for these calls is given here.
Assays:
Sindbis virus = experiment: Antiviral activity against Sindbis virus infected in african green monkey Vero cells assessed as inhibition of virus-induced cytopathicity after 3 days postinfection; assay type: functional, organism-based; details: 72 h
In short: (§1)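 Confluent cell monolayers infected with 100 CCID50 virus; after 2 h adsorption at 37 °C, virus removed and serial compound dilutions added (DMSO stocks 10 mg/ml). Incubated 37 °C for 3 days until complete CPE in untreated virus control. EC50 = concentration protecting 50% of infected cells from viral cytopathogenicity; ">" marks highest concentration tested.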

Human alphaherpesvirus 1 [1] = experiment: Antiviral activity against thymidine kinase-deficient ACV-resistant HSV1 KOS infected in human HEL cells assessed as inhibition of virus-induced cytopathicity after 3 days; assay type: functional, organism-based; details: Human alphaherpesvirus 1, KOS, 72 h
[2] = Cytotoxicity against human HeLa cells assessed as minimum cytotoxic concentration required to cause microscopically detectable alteration in normal cell morphology; assay type: cell-based
In short: (§2)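 Run in parallel with antiviral assays on uninfected cell cultures; test compounds from 10 mg/ml DMSO stocks in serial dilution. Value is minimum cytotoxic concentration (MCC) producing microscopically detectable alteration of normal cell morphology.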

[3] = Selectivity index, ratio of MCC for african green monkey Vero cells to EC50 for Sindbis virus; assay type: toxicity, cell-based; details: read-out: Selectivity Index
In short: (§3)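 The ratio was MCC/EC50. MCC was the minimum concentration causing microscopically visible change in normal morphology of uninfected HEL, HeLa or Vero cells, scored in parallel with the antiviral test. EC50 came from the CPE assay: 100 CCID50 infection, 2 h adsorption at 37 °C, serial compound dilutions, and 3 days at 37 °C. It was the concentration protecting 50% of cells from virus-induced CPE.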

Vaccinia virus [4] = experiment: Antiviral activity against Vaccinia virus Western Reserve; assay type: functional, organism-based; details: Orthopoxvirus vaccinia
[5] = Selectivity index, ratio of MCC for african green monkey Vero cells to EC50 for Coxsackievirus B4; assay type: toxicity, cell-based; details: read-out: Selectivity Index; in short: as §3
[6] = tested on: Respiratory syncytial virus; experiment: Antiviral activity against RSV infected in human HeLa cells assessed as inhibition of virus-induced cytopathicity after 3 days; assay type: functional, organism-based; details: 72 h; in short: as §1
Vaccinia virus [7] = experiment: Antiviral activity against Vaccinia virus infected in human HEL cells assessed as inhibition of virus-induced cytopathicity after 3 days; assay type: functional, organism-based; details: Orthopoxvirus vaccinia, 72 h
Human alphaherpesvirus 2 = experiment: Antiviral activity against HSV2 G infected in human HEL cells assessed as inhibition of virus-induced cytopathicity after 3 days; assay type: functional, organism-based; details: Human alphaherpesvirus 2, strain G, 72 h; in short: as §1
Vaccinia virus [8] = experiment: Antiviral activity against Vaccinia virus Lister; assay type: functional, organism-based
Coxsackievirus B4 [9] = experiment: Antiviral activity against Coxsackievirus B4 infected in african green monkey Vero cells assessed as inhibition of virus-induced cytopathicity after 3 days; assay type: functional, organism-based; details: Enterovirus B, 72 h; in short: as §1
[10] = tested on: Vesicular stomatitis virus; experiment: Antiviral activity against Vesicular stomatitis virus infected in human HEL cells assessed as inhibition of virus-induced cytopathicity after 3 days; assay type: functional, organism-based; details: 72 h
[11] = tested on: Mammalian orthoreovirus 1; experiment: Antiviral activity against Reovirus 1 infected in african green monkey Vero cells assessed as inhibition of virus-induced cytopathicity after 3 days; assay type: functional, organism-based; details: Mammalian orthoreovirus 1, Vero, 72 h; in short: as §1
[12] = Selectivity index, ratio of MCC for african green monkey Vero cells to EC50 for Reovirus 1; assay type: toxicity, cell-based; details: read-out: Selectivity Index; in short: as §3
[13] = Selectivity index, ratio of MCC for human HEL cells to EC50 for sVaccinia virus; assay type: toxicity, cell-based; in short: as §3
[14] = Cytotoxicity against HEL cells assessed as minimum cytotoxic concentration required to cause microscopically detectable alteration in normal cell morphology; assay type: cell-based; details: human; in short: as §2
Vaccinia virus [15] = experiment: Antiviral activity against Vaccinia virus Copenhagen; assay type: functional, organism-based; details: Orthopoxvirus vaccinia
Coxsackievirus B4 [16] = experiment: Antiviral activity against Coxsackievirus B4 infected in human HeLa cells assessed as inhibition of virus-induced cytopathicity after 3 days; assay type: functional, organism-based; details: Enterovirus B, 72 h
In short: (§4)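 Confluent cell monolayers infected with 100 CCID50 virus; after 2 h adsorption at 37 °C, virus removed and serial compound dilutions added (DMSO stocks 10 mg/ml). Incubated 37 °C for 3 days until complete CPE in untreated virus control.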

Human respirovirus 3 = experiment: Antiviral activity against Parainfluenza virus type 3 infected in african green monkey Vero cells assessed as inhibition of virus-induced cytopathicity after 3 days; assay type: functional, organism-based; details: Human respirovirus 3, Vero, 72 h; in short: as §1
[17] = Cytotoxicity against african green monkey Vero cells assessed as minimum cytotoxic concentration required to cause microscopically detectable alteration in normal cell morphology; assay type: cell-based; details: chlorocebus sabaeus; in short: as §2
Punta Toro virus = experiment: Antiviral activity against Punta Toro virus infected in african green monkey Vero cells assessed as inhibition of virus-induced cytopathicity after 3 days; assay type: functional, organism-based; details: 72 h; in short: as §4
Human alphaherpesvirus 1 [18] = experiment: Antiviral activity against HSV1 KOS infected in human HEL cells assessed as inhibition of virus-induced cytopathicity after 3 days; assay type: functional, organism-based; details: Human alphaherpesvirus 1, KOS, 72 h
[19] = tested on: Vesicular stomatitis virus; experiment: Antiviral activity against Vesicular stomatitis virus infected in human HeLa cells assessed as inhibition of virus-induced cytopathicity after 3 days; assay type: functional, organism-based; details: 72 h
[20] = Selectivity index, ratio of MCC for african green monkey Vero cells to EC50 for Punta Toro virus; assay type: toxicity, cell-based; details: read-out: Selectivity Index; in short: as §3
Cowpox virus = experiment: Antiviral activity against Cowpox virus Brighton; assay type: functional, organism-based; details: Cowpox virus (Brighton Red)
[21] = Selectivity index, ratio of MCC for human HeLa cells to EC50 for Coxsackievirus B4; assay type: toxicity, cell-based; details: read-out: Selectivity Index; in short: as §3
[22] = Selectivity index, ratio of MCC for human HEL cells to EC50 for sVesicular stomatitis virus; assay type: toxicity, cell-based; details: read-out: Selectivity Index; in short: as §3

Compound | EC50 (Sindbis virus) [µg/mL] | EC50 (Human alphaherpesvirus 1 [1]) [µg/mL] | MCC [2] [µg/mL] | selectivity ratio [3] | selectivity ratio [5] | EC50 [6] [µg/mL] | EC50 (Vaccinia virus [7]) [µg/mL] | EC50 (Human alphaherpesvirus 2) [µg/mL] | EC50 (Coxsackievirus B4 [9]) [µg/mL] | EC50 [10] [µg/mL] | EC50 [11] [µg/mL] | selectivity ratio [12] | MCC [14] [µg/mL] | EC50 (Coxsackievirus B4 [16]) [µg/mL] | EC50 (Human respirovirus 3) [µg/mL] | MCC [17] [µg/mL] | EC50 (Punta Toro virus) [µg/mL] | EC50 (Human alphaherpesvirus 1 [18]) [µg/mL] | EC50 [19] [µg/mL] | selectivity ratio [20] | also measured
CC(=O)N1N=C(c2ccc(Cl)cc2)CC1c1ccc(OCc2ccccc2)cc1 (stereo not drawn) | > 4 | > 20 | ≥ 20 | 5 | 5 | > 20 | 7 (≈ 17.3 µM) | > 20 | > 4 | > 20 | > 4 | 5 | 100 | > 20 | > 4 | 20 | > 4 | > 20 | > 20 | 5 | Activity (Vaccinia virus [4]): inactive; Activity (Vaccinia virus [8]): inactive; selectivity ratio [13]: 3.6; Activity (Vaccinia virus [15]): inactive; Activity (Cowpox virus): inactive
Cc1ccc(C2=NN(C(N)=S)C(c3ccc(OCc4ccccc4)cc3)C2)cc1 (stereo not drawn) | > 20 | > 20 | 4 | – | – | > 0.8 | > 20 | > 20 | > 20 | > 20 | > 20 | – | 100 | > 0.8 | > 20 | 100 | > 20 | > 20 | > 0.8 | – | selectivity ratio [21]: 5
Cc1ccc(C2=NN(C3=NC(=O)CS3)C(c3ccc(OCc4ccccc4)cc3)C2)cc1 (stereo not drawn) | > 20 | > 4 | 100 | – | – | > 20 | > 4 | > 4 | > 20 | > 4 | > 20 | – | 20 | > 20 | > 20 | 100 | > 20 | > 4 | > 20 | – | selectivity ratio [22]: 5
Clc1ccc(-c2csc(N3N=C(c4ccc(Br)cc4)CC3c3ccc(OCc4ccccc4)cc3)n2)cc1 (stereo not drawn) | > 100 | > 100 | > 100 | – | – | > 100 | > 100 | > 100 | > 100 | > 100 | > 100 | – | > 100 | > 100 | > 100 | > 100 | > 100 | > 100 | > 100 | – | –
CC(=O)N1N=C(c2ccc(C)cc2)CC1c1ccc(OCc2ccccc2)cc1 (stereo not drawn) | > 4 | > 4 | 20 | 5 | 5 | > 4 | > 4 | > 4 | > 4 | > 4 | > 4 | 5 | 20 | > 4 | > 4 | 20 | > 4 | > 4 | > 4 | 5 | selectivity ratio [21]: 5; selectivity ratio [22]: 5
Clc1ccc(C2=NN(c3nc(-c4ccc(Cl)cc4)cs3)C(c3ccc(OCc4ccccc4)cc3)C2)cc1 (stereo not drawn) | > 20 | > 100 | > 100 | – | – | > 100 | > 100 | > 100 | > 20 | > 100 | > 20 | – | > 100 | > 100 | > 20 | 100 | > 20 | > 100 | > 100 | – | –

Reference: ChEMBL document CHEMBL1153616, “Synthesis and antiviral activity of new pyrazole and thiazole derivatives” (Eur J Med Chem, 2009)
